The record followed here is ChEMBL document CHEMBL4422685, “Design, synthesis and evaluation of a series of 5-methoxy-2,3-naphthalimide derivatives as AcrB inhibitors for the reversal of bacterial resistance” (Bioorg Med Chem Lett, 2019).

For data set [1], the target named is T1, Multidrug efflux pump subunit AcrB (Escherichia coli (strain K12)) (UniProt P31224).
T1 sequence (whole entry): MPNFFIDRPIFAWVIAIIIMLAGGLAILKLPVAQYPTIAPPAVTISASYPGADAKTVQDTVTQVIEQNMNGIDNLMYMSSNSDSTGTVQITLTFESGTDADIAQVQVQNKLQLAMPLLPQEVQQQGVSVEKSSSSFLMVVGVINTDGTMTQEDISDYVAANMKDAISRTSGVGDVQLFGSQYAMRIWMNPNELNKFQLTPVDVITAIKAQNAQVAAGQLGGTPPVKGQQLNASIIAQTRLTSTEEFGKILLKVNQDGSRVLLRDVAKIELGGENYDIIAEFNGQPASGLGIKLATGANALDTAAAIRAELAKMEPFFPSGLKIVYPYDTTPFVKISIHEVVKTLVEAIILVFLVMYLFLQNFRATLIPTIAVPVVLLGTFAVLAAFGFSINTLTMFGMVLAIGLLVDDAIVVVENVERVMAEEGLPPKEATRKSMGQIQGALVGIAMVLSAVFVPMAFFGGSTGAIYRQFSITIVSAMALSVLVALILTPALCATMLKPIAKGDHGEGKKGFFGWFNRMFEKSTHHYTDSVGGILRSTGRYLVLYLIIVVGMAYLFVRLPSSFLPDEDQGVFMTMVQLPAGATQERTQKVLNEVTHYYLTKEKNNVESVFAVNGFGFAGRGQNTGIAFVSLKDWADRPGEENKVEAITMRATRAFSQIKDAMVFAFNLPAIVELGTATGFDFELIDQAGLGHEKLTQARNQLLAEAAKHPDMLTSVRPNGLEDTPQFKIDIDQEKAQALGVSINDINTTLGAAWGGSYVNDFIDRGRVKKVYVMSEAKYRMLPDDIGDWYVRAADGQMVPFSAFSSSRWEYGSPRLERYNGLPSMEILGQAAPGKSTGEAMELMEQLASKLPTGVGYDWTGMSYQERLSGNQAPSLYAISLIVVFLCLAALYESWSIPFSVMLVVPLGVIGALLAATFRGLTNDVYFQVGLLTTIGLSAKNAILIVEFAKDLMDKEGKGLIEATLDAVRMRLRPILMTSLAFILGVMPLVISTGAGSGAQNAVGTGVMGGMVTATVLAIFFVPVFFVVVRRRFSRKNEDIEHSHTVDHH
As to the kind of experiment: Inhibition of AcrB in wild-type drug-resistant Escherichia coli […] assessed as potentiation of erythromycin-induced antimicrobial activity by measuring erythromycin MIC at 128 ug/ml by checkerboard titration method (reference value: 64 ug/ml).

In data set [2] the target is T1, Multidrug efflux pump subunit AcrB (Escherichia coli (strain K12)). As to the kind of experiment: Inhibition of AcrB in wild-type drug-resistant Escherichia coli […] assessed as potentiation of tetraphenyl phosphonium chloride-induced antimicrobial activity by measuring tetraphenyl phosphonium chloride MIC at 64 ug/ml by checkerboard titration method (reference value: 1024 ug/ml).

For data set [3] the target is unchanged. Nature of the data set: Inhibition of AcrB in wild-type drug-resistant Escherichia coli […] assessed as potentiation of tetraphenyl phosphonium chloride-induced antimicrobial activity by measuring tetraphenyl phosphonium chloride MIC at 32 ug/ml by checkerboard titration method (reference value: 1024 ug/ml).
Data set [4] shares this target. As to the kind of experiment: Inhibition of AcrB in wild-type drug-resistant Escherichia coli […] assessed as potentiation of chloramphenicol-induced antimicrobial activity by measuring chloramphenicol MIC at 8 ug/ml by checkerboard titration method (Rvb =16 ug/ml).
Data set [5] shares this target. As to the kind of experiment: Inhibition of AcrB in wild-type drug-resistant Escherichia coli […] assessed as potentiation of tetraphenyl phosphonium chloride-induced antimicrobial activity by measuring tetraphenyl phosphonium chloride MIC at 128 ug/ml by checkerboard titration method (reference value: 1024 ug/ml).
Data set [6] shares this target. As to the kind of experiment: Inhibition of AcrB in wild-type drug-resistant Escherichia coli […] assessed as reduction in glucose-induced nile red efflux at 100 to 200 uM by fluorescence assay. The essentials:
(§1)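 E. coli cells (wild-type resistant with active pump, acrB-deleted, or wild-type plus compound) preloaded with Nile Red before fluorescence recording. Efflux triggered at 100 s by adding 0.2% glucose. Fluorescence traces followed; experiments with different cell batches on three different days.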

For data set [7] the target is unchanged. As to the kind of experiment: Inhibition of AcrB in wild-type drug-resistant Escherichia coli […] assessed as potentiation of erythromycin-induced antimicrobial activity by measuring erythromycin MIC at 64 ug/ml by checkerboard titration method (reference value: 64 ug/ml).
Data set [8] shares this target. Nature of the data set: Inhibition of AcrB in wild-type drug-resistant Escherichia coli […] assessed as reduction in glucose-induced nile red efflux at 50 uM by fluorescence assay. The method, boiled down: as §1
For data set [9] the target is unchanged. As to the kind of experiment: Inhibition of AcrB in wild-type drug-resistant Escherichia coli […] assessed as reduction in glucose-induced nile red efflux at 100 uM by fluorescence assay. The method, boiled down:
as §1

The next data set relates to HeLa. Nature of the data set: Cytotoxicity against human HeLa cells after 48 hrs by MTT assay. The data set is classed as cell-based. The essentials: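 MTT-based viability assay on human cervical cancer HeLa cells, 48 h exposure; IC50 derived.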
The target of data set [10] is T1, Multidrug efflux pump subunit AcrB (Escherichia coli (strain K12)). Nature of the data set: Inhibition of AcrB in wild-type drug-resistant Escherichia coli […] assessed as potentiation of levofloxacin-induced antimicrobial activity by fold reduction in levofloxacin MIC at 16 to 32 ug/ml by checkerboard titration method relative to levofloxacin alone.
The target is the same in data set [11]. Nature of the data set: Inhibition of AcrB in wild-type drug-resistant Escherichia coli […] assessed as reduction in glucose-induced nile red efflux at 500 uM by fluorescence assay. The essentials: as §1
Data set [12] shares this target. As to the kind of experiment: Inhibition of AcrB in wild-type drug-resistant Escherichia coli […] assessed as reduction in glucose-induced nile red efflux at 200 uM by fluorescence assay. The essentials: as §1
For data set [13], the system named is Escherichia coli. As to the kind of experiment: Induction of Escherichia coli outer membrane permeabilization assessed as increase in nitrocefin hydrolysis at 32 ug/ml by spectroscopic method. It counts as organism-based.
Data set [14] deals with Escherichia coli. As to the kind of experiment: Disruption of Escherichia coli inner membrane integrity at 8 ug/ml after 10 mins by DiOC2(3) probe based fluorescence assay. The data set is classed as ADME, organism-based. Conditions: in vivo. The method, boiled down: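 Bacterial suspensions pre-exposed to compound for 10 min, then DiOC2(3) added and fluorescence followed to plateau. Cells re-energized with 0.5% glucose; membrane potential (inside negative) read as fluorescence rise to plateau, then collapsed with the proton ionophore CCCP. Untreated cells run alongside.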

The subject of data set [15] is Escherichia coli. As to the kind of experiment: Induction of Escherichia coli outer membrane permeabilization assessed as increase in nitrocefin hydrolysis at 8 ug/ml by spectroscopic method. The data set is classed as organism-based.

SMILES strings stand for the structures. Active and inactive are the calls of the source. The rule behind the calls is not given here.

With `COc1cccc2cc3c(cc12)C(=O)N(C1CCCC1)C3=O`, the MIC in [1] stood at 8 µg/mL; in data set [2], 1020 µg/mL; in [3] it was 1020 µg/mL; in data set [4], 16 µg/mL; in data set [5], 1020 µg/mL; in [7] it was 16 µg/mL. For the same compound, in [6], the inhibition result is “inactive”.

Regarding `COc1cccc2cc3c(cc12)C(=O)N(c1ccccc1Cl)C3=O`, the MIC was determined as 16 µg/mL in [1]; 1020 µg/mL in data set [2]; 1020 µg/mL in data set [3]; 16 µg/mL in [4]; 512 µg/mL in [5]; 64 µg/mL in data set [7]. The inhibition entry in data set [8] is “Active”.

For `CCCCCCN1C(=O)c2cc3cccc(OC)c3cc2C1=O`, the MIC in [1] is 8 µg/mL; in [2], 512 µg/mL; in [3], 512 µg/mL; in [4], 16 µg/mL; in data set [5], 128 µg/mL; in data set [7], 16 µg/mL. In addition, the inhibition in data set [8] came to 100%.

Regarding `COc1ccccc1CN1C(=O)c2cc3cccc(OC)c3cc2C1=O`, the inhibition entry in [9] is “Active”. For the same compound, the concentration for half-maximal inhibition (IC50) with HeLa is more than 64 µg/mL. The MIC in data set [1] came out at 64 µg/mL; in [2], 1020 µg/mL; in data set [3], 1020 µg/mL; in [4] it was 16 µg/mL; in [5], 512 µg/mL; in [7], 64 µg/mL. For the same compound, the fold change (FC) in [10] is 16.

For the compound `CCCCCN1C(=O)c2cc3cccc(OC)c3cc2C1=O`, the inhibition result in data set [9] is “Active”. The compound also displayed an IC50 in the data set with HeLa of more than 64 µg/mL. Moreover, the MIC in data set [1] was 8 µg/mL; in [2], 1020 µg/mL; in data set [3], 1020 µg/mL; in data set [4], 16 µg/mL; in data set [5] it was 512 µg/mL; in [7], 32 µg/mL.

Consider `COc1cccc2cc3c(cc12)C(=O)N(Cc1ccccc1)C3=O`, for which, in data set [9], the inhibition result was “Active”. Further, the MIC in [1] worked out at 16 µg/mL; in data set [2] it was 1020 µg/mL; in [3], 1020 µg/mL; in data set [4], 16 µg/mL; in data set [5] it was 512 µg/mL; in [7], 32 µg/mL.

As for `COc1cccc2cc3c(cc12)C(=O)N(C)C3=O`, the inhibition in data set [11] turned out to be 100%. The MIC stood at 32 µg/mL in data set [1]; 1020 µg/mL in data set [2]; 1020 µg/mL in [3]; 16 µg/mL in [4]; 1020 µg/mL in data set [5]; 32 µg/mL in data set [7]. The inhibition entry in data set [12] was “Active”. The Activity entry in the data set on Escherichia coli [13] is “Non-Toxic”.

With `COc1cccc2cc3c(cc12)C(=O)N(C(C)C)C3=O`, the inhibition in data set [11] was 100%. The MIC in data set [1] was 32 µg/mL; in data set [2], 1020 µg/mL; in [3], 1020 µg/mL; in data set [4], 8 µg/mL; in data set [5] it was 512 µg/mL; in data set [7], 32 µg/mL. In addition, the inhibition result in data set [12] was “Active”.

`CCc1ccccc1N1C(=O)c2cc3cccc(OC)c3cc2C1=O` registered an IC50 in the data set with HeLa of more than 64 µg/mL. The MIC in [1] is 32 µg/mL; in data set [2], 1020 µg/mL; in [3], 1020 µg/mL; in data set [4] it was 16 µg/mL; in [5], 512 µg/mL; in [7] it was 64 µg/mL. The inhibition entry in data set [8] is “Active”.

Regarding `COc1ccc(CN2C(=O)c3cc4cccc(OC)c4cc3C2=O)cc1`, the inhibition result in data set [9] is “Active”. Moreover, the Activity result in the data set with Escherichia coli [14] and in the data set on Escherichia coli [15] was “Non-Toxic” in each case. Besides, the MIC was determined as 32 µg/mL in data set [1]; 1020 µg/mL in data set [2]; 1020 µg/mL in data set [3]; 16 µg/mL in [4]; 1020 µg/mL in data set [5]; 32 µg/mL in data set [7].
